# zVAD death inh: blocks zVAD induced death of L929 cells | viability rescue, % at 10 µM | AID 1377 | 220,000 tested, 0.38% active | L929 zVAD necroptosis rescue, ATP luminescence, 24 h; with zVAD 60 µM;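 active means activation, scaled between plate controls, above about 75%, limit read from the data; inactive means activation under that limit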
# PfM18AAP inh: blocks P. falciparum M18 aspartyl aminopeptidase; 290,000 tested, 1.2% active; inhibition, % at 7.35 µM; recombinant PfM18AAP, H-Glu-NHMec fluorogenic cleavage;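 active means inhibition above the campaign mean inhibition over all tested compounds plus 3 SD, cut at about 28% in these data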
# RBBP9 inhibitor: inhibitors of human serine hydrolase RBBP9. O75884. recombinant RBBP9, FP-Rh probe fluorescence polarization. inhibition, % at 7.94 µM. 220,000 tested, 0.2% active. AID 1515;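 active means inhibition above the campaign mean of all tested compounds plus 3 SD, cut at about 14% in these data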
#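 Test system: recombinant human RBBP9. Quantity: 2.5 µM RBBP9 dispensing solution, before mixing. Detection: FP readout at 525/598 nm. Reagent: Serine-hydrolase probe FP-Rh, 375 nM pre-mixing. Measure: % inhibition. Control set: DMSO-treated enzyme wells and wells lacking RBBP9. Buffer or medium: Tris-NaCl-Pluronic buffer, pH 8.0. Times: preincubation 30 min plus labeling 45 min at 25 °C.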
# Wee1 stabilizer: blocks degradation of human Wee1 kinase; P30291; HeLa Luc-Wee1K328M stability, luciferase luminescence; 100% = proteasome inhibitor MG132 effect; reporter increase, % at 5 µM; 220,000 tested, 1.2% active; AID 1321;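 active means activation above the mean of all tested compounds plus 3 SD, set per screening run, cut at about 8.8% in these data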;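 further: cells exposed to compound for 20 h before luminescence read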
# Target sequence (P30291 whole entry K328M): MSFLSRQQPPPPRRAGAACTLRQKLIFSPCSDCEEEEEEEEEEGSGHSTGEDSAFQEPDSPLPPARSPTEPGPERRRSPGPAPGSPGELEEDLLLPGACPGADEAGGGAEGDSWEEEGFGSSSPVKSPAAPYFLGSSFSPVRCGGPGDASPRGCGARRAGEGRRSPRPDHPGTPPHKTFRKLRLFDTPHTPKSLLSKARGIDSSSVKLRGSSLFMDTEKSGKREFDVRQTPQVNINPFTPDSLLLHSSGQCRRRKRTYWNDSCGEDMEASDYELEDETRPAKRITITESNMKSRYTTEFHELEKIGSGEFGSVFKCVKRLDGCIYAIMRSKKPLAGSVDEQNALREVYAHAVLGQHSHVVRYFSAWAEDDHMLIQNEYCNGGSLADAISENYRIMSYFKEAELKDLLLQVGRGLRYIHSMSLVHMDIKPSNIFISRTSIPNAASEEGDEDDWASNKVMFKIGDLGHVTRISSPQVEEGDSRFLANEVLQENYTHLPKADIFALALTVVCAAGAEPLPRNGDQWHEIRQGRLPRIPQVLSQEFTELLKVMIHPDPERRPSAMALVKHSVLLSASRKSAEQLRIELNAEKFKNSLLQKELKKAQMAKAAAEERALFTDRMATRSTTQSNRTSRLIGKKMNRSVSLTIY
# TNF necrop inh: inhibitors of TNF-alpha induced necroptosis in Jurkat FADD-/- cells. Jurkat FADD-/- TNF necroptosis rescue, ATP luminescence, 24 h; 0 = TNF only, 100 = no-TNF cells. activation (protection from cell death), % at 10 µM. 220,000 tested, 0.068% active;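 active means activation, meaning protection from cell death, of at least 50% relative to plate controls; inactive means activation below 50%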;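 further: necroptosis triggered by 40 ng/mL TNF-alpha added together with compound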
# p97 inhibitor: blocks human p97 ATPase activity; P55072; inhibition, % at 8 µM; AID 1481; 220,000 tested, 0.42% active; recombinant p97 ATPase, Kinase-Glo ATP luminescence, 3 h; in the data active means inhibition above about 15%
# p97 inh conf: confirmation of human p97 ATPase inhibitors; 760 tested, 44% active; shares compounds with p97 inhibitor; inhibition, % at 8 µM; recombinant p97 ATPase, Kinase-Glo ATP luminescence;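 active means percent inhibition of p97 ATPase above a set limit, the primary screen's mean plus 3 SD, cut at about 15% in these data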
# A number is an active result; i = inactive; nt = no result shown; ! = a repeat was not active. Rows were chosen to be rich in hits. Some 2.7% of all compounds tested hit in one or more screens of this group.
SMILES,zVAD death inh,PfM18AAP inh,RBBP9 inhibitor,Wee1 stabilizer,TNF necrop inh,p97 inhibitor,p97 inh conf
COc1ccc(OCC(=O)Nc2ccc(NC(=O)c3ccccc3Cl)c(OC)c2)cc1,nt,i,nt,nt,nt,nt,nt
Cc1cccc(OCCCC(=O)Nc2ccc(S(N)(=O)=O)cc2)c1,i,i,i,i,i,17,i
CC(C)OCCCNC(=O)CN1C(=O)c2cccc3cccc1c23,nt,i,nt,nt,nt,nt,nt
COc1cc(OC)cc(C(=O)NNC(=S)Nc2ccc(S(N)(=O)=O)cc2)c1,i,i,i,i,i,21,25
COc1cc(NC(=O)c2cc3ccccc3cc2O)c(OC)cc1Cl,i,i,i,i,i,i,nt
Cc1cc(/C=C2\SC(=S)NC2=O)c(C)[nH]1,i,i,i,i,i,15,i
COc1cc(/C=C2\CC/C(=C\c3ccc(OCCO)c(OC)c3)C2=O)ccc1OCCO,i,i,i,i,i,15,i
N#CC1=C(N)Oc2cc(Nc3ccccc3)ccc2C1c1ccncc1 (centres undefined),i,i,i,i,i,19.8,33.3
CC1CCC2C(=O)N(c3cccc(OS(=O)(=O)c4ccccc4)c3)C(=O)C2C1 (centres undefined),i,i,i,i,i,i,nt
O=C(O)c1ccc(NS(=O)(=O)c2ccc3c(c2)C2C=CCC2C(c2ccccc2F)N3)cc1 (centres undefined),i,i,i,i,i,32,37
C=CC[n+]1c(-c2ccc(OC)cc2)csc1NNC(=O)Nc1ccccc1,i,i,i,i,i,17.3,i
Oc1ccccc1CNc1cccc2cccnc12,i,i,i,i,i,i,nt
Cc1cc(C(=O)N/N=C/c2c(C)[nH]c3ccccc23)n[nH]1,i,i,i,i,i,i,nt
O=C(Cc1ccc(Cl)cc1)Nc1ccc(NC(=O)c2cccs2)cc1,i,i,i,9.7,i,15,i
CN(/N=C/c1cc([N+](=O)[O-])ccc1O)c1ccccc1,i,i,i,i,i,i,nt
COc1cc(/C=C2\COC/C(=C\c3ccc(O)c(OC)c3)C2=O)ccc1O,i,i,i,i,i,15,i
O=C(Nc1ccc(F)cc1)C1C(c2ccccc2)C1(Cl)Cl (centres undefined),i,i,i,i,i,41,47
CC1=NN(c2ccc(C)c(C)c2)C(=O)/C1=C/c1ccc2c(c1)n(C)c(=O)n2C,i,i,i,i,i,25,i
CCOc1ccc(NC(=O)Cn2nnc(C(=O)NCc3ccc4c(c3)OCO4)c2N)cc1,nt,i,nt,nt,nt,nt,nt
Cc1cc(=O)oc2cc(OCC(=O)NC3CCCCC3)ccc12,nt,i,nt,nt,nt,nt,nt
Cc1cc(/C=C2\SC(=S)NC2=O)c(C)n1-c1cccc(O)c1,i,i,i,i,i,18,16
O=C(O)CCCN1C(=O)/C(=C\c2ccc(-c3nc4ccccc4s3)o2)SC1=S,i,i,i,i,i,15.4,i
C=CCn1c(NS(=O)(=O)c2ccccc2)c(S(=O)(=O)c2ccc(C)cc2)c2nc3ccccc3nc21,i,i,i,i,i,31,29
CCOC(=O)c1c(C)[nH]c(/C(C)=N/O)c1C,i,i,i,i,i,i,nt
COc1ccc(C(c2c(C)[nH]n(-c3ccccc3)c2=O)c2c(C)[nH]n(-c3ccccc3)c2=O)cc1OC,i,i,i,i,i,30.2,i
SMILES,zVAD death inh,PfM18AAP inh,RBBP9 inhibitor,Wee1 stabilizer,TNF necrop inh,p97 inhibitor,p97 inh conf
Nc1nc(CCl)nc(Nc2ccc3ccccc3c2)n1,i,i,i,i,i,36.2,37.8
Brc1ccc2[nH]c3nc(SCCN4CCOCC4)nnc3c2c1,i,i,i,i,i,17!,i
CCOC(=O)c1cc(=O)c2ccc(OCC(=O)Nc3ccc(F)cc3)cc2o1,i,i,i,i,i,i,nt
Nc1nc(-c2ccccn2)nc(N)c1Cc1ccc(Cl)cc1Cl,i,i,i,i,i,i,nt
CCC(=O)Nc1ccc(F)c(Cl)c1,i,i,i,i,i,i,nt
COc1cc(/C=N/NC(=O)C(=O)/C=C2\NC(C)(C)Cc3ccccc32)ccc1O,i,i,i,i,i,i,nt
NNc1nc2ccc(Cl)cc2s1,i,i,i,i,i,i,nt
O=C(COc1ccc(Cl)cc1)NNC(=O)c1ccccc1C(=O)O,nt,i,nt,nt,nt,nt,nt
Cc1cc(OC(=O)c2ccc(S(=O)(=O)N(C)C)cc2)c([N+](=O)[O-])c(=O)[nH]1,i,i,i,i,i,16.1,i
O=C(Nc1cccc2nsnc12)c1ccc(-c2cccc(Cl)c2)o1,i,i,i,i,i,18,i
O=C1c2ccccc2CN1Cc1ccccc1,nt,i,nt,nt,nt,nt,nt
O=C(Nc1ccccc1)c1ccc(NCC2CCCO2)c(S(=O)(=O)N2CCOCC2)c1 (centres undefined),i,i,i,i,i,i,nt
CCNC(=O)Oc1ccc[nH]c1=O,i,i,i,i,i,17.1,i
O=C1CC(SC2=NCCS2)C(=O)N1c1cccc(Cl)c1Cl (centres undefined),i,i,i,i,i,i,nt
COCCCNc1nc2nonc2nc1N1CCN2CCCC2C1 (centres undefined),i,i,i,i,i,15.5,i
O=C(OCc1ccccc1)C1=[N+]([O-])OC(C(=O)OCc2ccccc2)C1c1c[nH]c2ccccc12 (centres undefined),i,i,i,i,i,28,36
Cc1c(C#N)c(N)nc(Cl)c1C#N,i,i,i,i,i,i,nt
CCS(=O)(=O)Nc1ccc(-c2nc3cccnc3s2)cc1,i,i,i,i,i,i,nt
CCC(=Nc1ccc(N)cc1)C1=C(O)C(C(=O)OC)C(C)(C)CC1=O (centres undefined),i,i,i,i,i,15,i
CCN(CC)C(=O)CNc1ccc(C(F)(F)F)cc1[N+](=O)[O-],i,i,i,i,i,i,nt
COC(=O)c1ccc(NC(=S)NC2CC(C)(C)NC(C)(C)C2)cc1,i,i,i,i,i,i,nt
Nc1c(C(=O)OCC2CCCO2)c2nc3ccccc3nc2n1C1CCCC1 (centres undefined),i,i,i,i,i,17,i
COc1ccc2nc3ccccc3nc2c1N,i,i,i,9.0,i,25.6,i
O=C1C2ON(c3ccccc3)C(c3ccccc3F)C2C(=O)N1c1ccccc1 (centres undefined),i,i,i,i,i,i,nt
COc1ccc(-c2csc(N(Cc3ccco3)C(=O)c3cccs3)n2)cc1,i,i,i,i,i,39,16
COCCNS(=O)(=O)c1ccc(-c2ccc(C)cc2)cc1,i,i,i,i,i,i,nt
C/C(=N\OC(=O)c1ccc(C)cc1)c1sc(C)nc1C,i,i,i,i,i,i,nt

# Assay outcomes deposited in PubChem by several laboratories.
